Key:
[1] = 1-Octanol-water partition coefficient, log P of the compound by spectrophotometer analysis corrected for ionization; format: physicochemical
Procedure, shortened: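 Octanol-water log P was measured by the shake-flask method: UV-spectrophotometric assay of one phase, the other by difference, at least triplicate runs with different sample amounts, averaged. The measured log P was then corrected for ionization.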

[2] = Ionization constant, pKa of quinoline nitrogen group of the compound at 1 mM by potentiometric analysis; format: physicochemical
Procedure, shortened: (§1)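 Potentiometric titration of 10⁻³ M test solutions in ethanol (95%)–water mixtures of varying proportion, 100 ml per titration, at 25 ± 0.1 °C under nitrogen with stirring. Titrant added in 0.25-ml aliquots, with stirring and gas stopped for each pH reading. Acidic function titrated with 0.02 N KOH, basic function with 0.02 N HCl. Boiled distilled, deionized water used for dilutions.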

[3] = Ionization constant, pKa of 8-hydroxyl group of the compound at 1 mM by potentiometric analysis; format: physicochemical; procedure, shortened: as §1
[4] = 1-Octanol-water partition coefficient, log P of the compound by spectrophotometer analysis; format: physicochemical
Procedure, shortened: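 Shake-flask partition between 1-octanol and water. Phase-volume ratio and sample amount set so that test-layer absorbance after partitioning fell between 0.2 and 0.9 in a 1-cm cell. The solute was measured by UV spectrophotometry in one layer only, and the other layer was obtained by difference. P = C_octanol/C_water. At least triplicate runs with different sample amounts, log P averaged.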

[5] = system: Streptococcus mutans; test: Antibacterial activity against Streptococcus mutans No.6715 assessed as inhibition of bacterial growth after 24 to 48 hrs by spectrophotometric analysis; format: functional; details: for MIC: Streptococcus mutans, No.6715
Procedure, shortened: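 S. mutans No. 6715, pure plaque-forming strain; media inoculated with 0.20 ml of a 24-h culture. Incubated anaerobically at 37 °C. Growth was read spectrophotometrically (% T) at 24 and 48 h. Dilution series run in sets of five tubes. MIC (molar) was taken as the lowest drug level whose tubes read above 60% T at 24 h.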

[6] = Ionization constant, pKa of substituent at 5th position of the compound at 1 mM by potentiometric analysis; format: physicochemical; procedure, shortened: as §1

## CCOC(=O)Cc1ccc(O)c2ncccc12
[1]
  logP: 2.27
[2]
  pKa at 1000 µM: 4.72
[3]
  pKa at 1000 µM: 9.4

## OCc1ccc(O)c2ncccc12
[4]
  logP: 1
[1]
  logP: 1
[2]
  pKa at 1000 µM: 4.93
[3]
  pKa at 1000 µM: 9.53

## Cc1ccc(O)c2ncccc12 [TILIQUINOL]
[4]
  logP: 2.38
[1]
  logP: 2.38
[2]
  pKa at 1000 µM: 5.25
[3]
  pKa at 1000 µM: 9.92

## COC(=O)Cc1ccc(O)c2ncccc12
[2]
  pKa at 1000 µM: 4.72
[3]
  pKa at 1000 µM: 9.46

## O=Cc1ccc(O)c2ncccc12
[1]
  logP: 2.07
[2]
  pKa at 1000 µM: 4.42
[3]
  pKa at 1000 µM: 7.01

## Oc1cccc2cccnc12 [OXYQUINOLINE]
[1]
  logP: 1.95
[2]
  pKa at 1000 µM: 5.14
[3]
  pKa at 1000 µM: 9.64

## Cl.N#CCc1ccc(O)c2ncccc12
[5]
  log(1/MIC): -1.778
  MIC: 60 µM

## CCN(CC)Cc1ccc(O)c2ncccc12
[4]
  logP: 1.41
[1]
  logP: 4.41
[2]
  pKa at 1000 µM: 4.48
[6]
  pKa at 1000 µM: 9.32
[3]
  pKa at 1000 µM: 9.19

## Cl.O=[N+]([O-])c1ccc(O)c2ncccc12
[5]
  log(1/MIC): -1.903
  MIC: 80 µM

## CN(C)Cc1ccc(O)c2ncccc12
[4]
  logP: 1.06
[1]
  logP: 2.37
[2]
  pKa at 1000 µM: 4.47
[6]
  pKa at 1000 µM: 8.66
[3]
  pKa at 1000 µM: 9.46

## O=[N+]([O-])c1ccc(O)c2ncccc12 [NITROXOLINE]
[4]
  logP: -1.17
[1]
  logP: 0.11
[2]
  pKa at 1000 µM: 3.68
[3]
  pKa at 1000 µM: 5.97

## Cc1ccc(O)c2ncccc12.Cl
[5]
  log(1/MIC): -1.301
  MIC: 20 µM

## CCN(CC)Cc1ccc(O)c2ncccc12.Cl
[5]
  log(1/MIC): -1.602
  MIC: 40 µM

## Cl.Oc1ccc(I)c2cccnc12
[5]
  log(1/MIC): -0.602
  MIC: 4 µM

## Cl.Oc1cccc2cccnc12
[5]
  log(1/MIC): -0.301
  MIC: 2 µM

## Oc1ccc(I)c2cccnc12
[1]
  logP: 3.29
[2]
  pKa at 1000 µM: 4.43
[3]
  pKa at 1000 µM: 8.31

## Oc1ccc(Cl)c2cccnc12 [CLOXYQUIN]
[4]
  logP: 2.91
[1]
  logP: 2.94
[2]
  pKa at 1000 µM: 3.8
[3]
  pKa at 1000 µM: 8.7

## CN(C)Cc1ccc(O)c2ncccc12.Cl
[5]
  log(1/MIC): -1.602
  MIC: 40 µM

## CC(=O)c1ccc(O)c2ncccc12
[1]
  logP: 1.96
[2]
  pKa at 1000 µM: 4.07
[3]
  pKa at 1000 µM: 7.62

## CCOC(=O)Cc1ccc(O)c2ncccc12.Cl
[5]
  log(1/MIC): -2.903
  MIC: 800 µM

## COc1ccc(O)c2ncccc12.Cl
[5]
  log(1/MIC): -1.602
  MIC: 40 µM

## Cl.Oc1ccc(Cl)c2cccnc12
[5]
  log(1/MIC): -0.301
  MIC: 2 µM

## COC(=O)Cc1ccc(O)c2ncccc12.Cl
[5]
  log(1/MIC): -2.903
  MIC: 800 µM

## N#CCc1ccc(O)c2ncccc12
[1]
  logP: 1.82
[2]
  pKa at 1000 µM: 4.3
[3]
  pKa at 1000 µM: 9.25

## COc1ccc(O)c2ncccc12
[4]
  logP: 2.1
[1]
  logP: 2.1
[2]
  pKa at 1000 µM: 4.84
[3]
  pKa at 1000 µM: 9.96

## CC(=O)c1ccc(O)c2ncccc12.Cl
[5]
  log(1/MIC): -0.602
  MIC: 4 µM

## Cl.O=Cc1ccc(O)c2ncccc12
[5]
  log(1/MIC): -0.778
  MIC: 6 µM

## Cl.OCc1ccc(O)c2ncccc12
[5]
  log(1/MIC): -2
  MIC: 100 µM
